Data taken from ChEMBL document CHEMBL1125520, “Improved brain delivery of AZT using a glycosyl phosphotriester prodrug” (1992).

Experiments:
Mus musculus [1] = experiment: In Vivo detection in Mice brains after oral administration of 58.33 mg/kg detected in the form of AZT 5`-P after 0.5 hr; format: functional
Mus musculus [2] = experiment: In Vivo detection in Mice brains after oral administration of 58.33 mg/kg detected in the form of AZT 5`-P after 48 hr; format: functional
Mus musculus [3] = experiment: In Vivo detection in Mice brains after oral administration of 58.33 mg/kg detected in the form of AZT 5`-P after 8 hr; format: functional
Mus musculus [4] = experiment: In Vivo detection in Mice brains after oral administration of 58.33 mg/kg detected in the form of AZT after 4 hr; format: functional
Mus musculus [5] = experiment: In Vivo detection in Mice brains after oral administration of 58.33 mg/kg detected in the form of AZT after 8 hr; format: functional
Mus musculus [6] = experiment: In Vivo detection in Mice brains after oral administration of 58.33 mg/kg detected in the form of AZT phosphodiester 2 after 24 hr; format: functional
Mus musculus [7] = experiment: In Vivo detection in Mice brains after oral administration of 58.33 mg/kg detected in the form of AZT phosphodiester 2 after 48 hr; format: functional
Mus musculus [8] = experiment: In Vivo detection in Mice brains after oral administration of 58.33 mg/kg detected in the form of AZT phosphodiester 2 after 4 hr; format: functional
Mus musculus [9] = experiment: In Vivo detection in Mice brains after oral administration of 58.33 mg/kg detected in the form of AZT phosphodiester 3 after 0.5 hr; format: functional
Mus musculus [10] = experiment: In Vivo detection of total AZT in Mice brains after oral administration of 58.33 mg/kg after 4 hr; format: functional
How it was run: (§1)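 Male Swiss mice (18–20 g) dosed orally with a 3 mM solution in […] vehicle; decapitated at 0.5–48 h. Brains were homogenized in acetonitrile-water (3:1), centrifuged at 6000g for 40 min at 4 °C, lyophilized, redissolved in water and filtered (0.45 µm). Reversed-phase C18 column-switching HPLC with diode-array detection; standard spiking; vehicle-fed controls. Three mice per point, triplicates.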

Mus musculus [11] = experiment: In Vivo detection of total AZT in Mice brains after oral administration of 58.33 mg/kg after 8 hr; format: functional; how it was run: as §1
Mus musculus [12] = experiment: In Vivo detection in Mice plasma after oral administration of 58.33 mg/kg detected in the form of AZT phosphodiester 3 after 2 hr; format: functional, organism-based; parameters: dose 58.33 mg/kg
How it was run: (§2)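 Male Swiss mice (18–20 g, six weeks old) given the test substance or vehicle ([…]) by gavage as a 3 mM solution (1.5 µmol/mouse). Aortic blood was collected into heparinized tubes at 0.5–48 h and centrifuged at 13000g for 10 min. Plasma was stored at -22 °C and analysed by HPLC. Three mice were used per time point, in triplicate. Values were not corrected for recovery.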

Mus musculus [13] = experiment: In Vivo detection in Mice plasma after oral administration of 58.33 mg/kg detected in the form of AZT after 48 hr; format: functional, organism-based; parameters: dose 58.33 mg/kg; how it was run: as §2
Mus musculus [14] = experiment: In Vivo detection in Mice plasma after oral administration of 58.33 mg/kg detected in the form of AZT after 4 hr; format: functional, organism-based; parameters: dose 58.33 mg/kg
Mus musculus [15] = experiment: In Vivo detection in Mice plasma after oral administration of 58.33 mg/kg detected in the form of AZT phosphodiester 2 after 48 hr; format: functional, organism-based; parameters: dose 58.33 mg/kg; how it was run: as §2
Mus musculus [16] = experiment: In Vivo detection in Mice plasma after oral administration of 58.33 mg/kg detected in the form of AZT phosphodiester 2 after 8 hr; format: functional, organism-based; parameters: dose 58.33 mg/kg; how it was run: as §2
Mus musculus [17] = experiment: In Vivo detection in Mice plasma after oral administration of 58.33 mg/kg detected in the form of AZT phosphodiester 3 after 8 hr; format: functional, organism-based; parameters: dose 58.33 mg/kg; how it was run: as §2
Mus musculus [18] = experiment: In Vivo detection of total AZT in Mice plasma after oral administration of 58.33 mg/kg after 0.5 hr; format: functional, organism-based; parameters: dose 58.33 mg/kg; how it was run: as §2
Mus musculus [19] = experiment: In Vivo detection in Mice brains after oral administration of 58.33 mg/kg detected in the form of AZT phosphodiester 2 after 8 hr; format: functional
Mus musculus [20] = organism: Mus musculus; experiment: Concentration of external nucleoside in mouse brain; format: functional
How it was run: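 Male Swiss mice (6 weeks, 18–20 g) dosed by oral gavage in saline vehicle at 20 mg/kg AZT or molar equivalent (3 mM, 1.5 µmol/mouse). Brains taken 0.5–48 h post-dose, homogenized in acetonitrile–water 3:1, centrifuged, lyophilized and filtered. Analysed by column-switching C18 HPLC with diode-array detection against spiked standards and vehicle controls. Three mice per time point, triplicates; not recovery-corrected.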

Mus musculus [21] = experiment: In Vivo detection in Mice brains after oral administration of 41.63 mg/kg detected in the form of AZT phosphodiester 2 after 8 hr; format: functional
Mus musculus [22] = experiment: In Vivo detection in Mice brains after oral administration of 41.63 mg/kg detected in the form of AZT 5`-P after 0.5 hr; format: functional
Mus musculus [23] = experiment: In Vivo detection in Mice brains after oral administration of 41.63 mg/kg detected in the form of AZT 5`-P after 1 hr; format: functional
Mus musculus [24] = experiment: In Vivo detection in Mice brains after oral administration of 41.63 mg/kg detected in the form of AZT 5`-P after 24 hr; format: functional
Mus musculus [25] = experiment: In Vivo detection in Mice brains after oral administration of 41.63 mg/kg detected in the form of AZT after 0.5 hr; format: functional
Mus musculus [26] = experiment: In Vivo detection in Mice plasma after oral administration of 41.63 mg/kg detected in the form of AZT 5`-P after 24 hr; format: functional, organism-based; parameters: dose 41.63 mg/kg
Mus musculus [27] = experiment: In Vivo detection of total AZT in Mice brains after oral administration of 41.63 mg/kg after 2 hr; format: functional; how it was run: as §1
Mus musculus [28] = experiment: In Vivo detection in Mice plasma after oral administration of 41.63 mg/kg detected in the form of AZT after 4 hr; format: functional, organism-based; parameters: dose 41.63 mg/kg
Mus musculus [29] = experiment: In Vivo detection in Mice plasma after oral administration of 41.63 mg/kg detected in the form of AZT phosphodiester 2 after 0.5 hr; format: functional, organism-based; parameters: dose 41.63 mg/kg
Mus musculus [30] = experiment: In Vivo detection in Mice plasma after oral administration of 41.63 mg/kg detected in the form of AZT phosphodiester 2 after 24 hr; format: functional, organism-based; parameters: dose 41.63 mg/kg
Mus musculus [31] = experiment: In Vivo detection in Mice plasma after oral administration of 41.63 mg/kg detected in the form of AZT phosphodiester 2 after 48 hr; format: functional, organism-based; parameters: dose 41.63 mg/kg
Mus musculus [32] = experiment: In Vivo detection of total AZT in Mice brains after oral administration of 41.63 mg/kg after 0.5 hr; format: functional; how it was run: as §1
Mus musculus [33] = experiment: In Vivo detection in Mice plasma after oral administration of 41.63 mg/kg detected in the form of AZT 5`-P after 48 hr; format: functional, organism-based; parameters: dose 41.63 mg/kg
Mus musculus [34] = experiment: In Vivo detection in Mice plasma after oral administration of 41.63 mg/kg detected in the form of AZT 5`-P after 4 hr; format: functional, organism-based; parameters: dose 41.63 mg/kg
Mus musculus [35] = experiment: In Vivo detection in Mice plasma after oral administration of 41.63 mg/kg detected in the form of AZT after 1 hr; format: functional, organism-based; parameters: dose 41.63 mg/kg
Mus musculus [36] = experiment: In Vivo detection of total AZT in Mice brains after oral administration of 41.63 mg/kg after 1 hr; format: functional; how it was run: as §1
Mus musculus [37] = experiment: In Vivo detection of total AZT in Mice plasma after oral administration of 41.63 mg/kg after 2 hr; format: functional, organism-based; parameters: dose 41.63 mg/kg; how it was run: as §2
Mus musculus [38] = experiment: In Vivo detection of total AZT in Mice plasma after oral administration of 41.63 mg/kg after 48 hr; format: functional, organism-based; parameters: dose 41.63 mg/kg; how it was run: as §2

SMILES: CCCCCCCCCCCCCCCCOP(=O)(OCCO[C@H]1O[C@H](CO)[C@@H](O)[C@H](O)[C@@H]1O)OCC1OC(n2cc(C)c(=O)[nH]c2=O)CC1N=[N+]=[N-] (stereo partly drawn)
- Brain content (Mus musculus [1]): 36.7 nmol/g
- Brain content (Mus musculus [2]): 58.6 nmol/g
- Brain content (Mus musculus [3]): 106 nmol/g
- Brain content (Mus musculus [4]): 1 nmol/g
- Brain content (Mus musculus [5]): 2 nmol/g
- Brain content (Mus musculus [6]): 5.2 nmol/g
- Brain content (Mus musculus [7]): 3.8 nmol/g
- Brain content (Mus musculus [8]): 7.1 nmol/g
- Brain content (Mus musculus [9]): 0 nmol/g
- Brain content (Mus musculus [10]): 122 nmol/g
- Brain content (Mus musculus [11]): 113 nmol/g
- Plasma content (Mus musculus [12]): 0 nM ml-1
- Plasma content (Mus musculus [13]): 0 nM ml-1
- Plasma content (Mus musculus [14]): 2.3 nM ml-1
- Plasma content (Mus musculus [15]): 0 nM ml-1
- Plasma content (Mus musculus [16]): 0 nM ml-1
- Plasma content (Mus musculus [17]): 0 nM ml-1
- Plasma content (Mus musculus [18]): 13.7 nM ml-1
- Brain content (Mus musculus [19]): 5.3 nM ml-1

SMILES: Cc1cn([C@H]2C[C@H](N=[N+]=[N-])[C@@H](COP(=O)(O)OCCO[C@H]3O[C@H](CO)[C@@H](O)[C@H](O)[C@@H]3O)O2)c(=O)[nH]c1=O
- External nucleoside (Mus musculus [20]): 8000 nM/g
- Brain content (Mus musculus [21]): 8.9 nmol/g
- Brain content (Mus musculus [22]): 31 nmol/g
- Brain content (Mus musculus [23]): 79.3 nmol/g
- Brain content (Mus musculus [24]): 56.5 nmol/g
- Brain content (Mus musculus [25]): 1.8 nmol/g
- Plasma content (Mus musculus [26]): 26.8 nM ml-1
- Brain content (Mus musculus [27]): 26.2 nM ml-1
- Plasma content (Mus musculus [28]): 0 nM ml-1
- Plasma content (Mus musculus [29]): 4.5 nM ml-1
- Plasma content (Mus musculus [30]): 0 nM ml-1
- Plasma content (Mus musculus [31]): 0 nM ml-1
- Brain content (Mus musculus [32]): 38.6 nM ml-1
- Plasma content (Mus musculus [33]): 17.9 nM ml-1
- Plasma content (Mus musculus [34]): 6.7 nM ml-1
- Plasma content (Mus musculus [35]): 18.3 nM ml-1
- Brain content (Mus musculus [36]): 97.7 nmol/g
- Plasma content (Mus musculus [37]): 19.7 nM ml-1
- Plasma content (Mus musculus [38]): 17.9 nM ml-1
